From ChEMBL document CHEMBL2203262, “The design and synthesis of indazole and pyrazolopyridine based glucokinase activators for the treatment of type 2 diabetes mellitus” (Bioorg Med Chem Lett, 2012)
Values after ≈ are worked out from the molar mass of the structure shown.

Columns and labels:
[1] = Kinetic solubility of the compound; type: physicochemical; conditions: read-out: Kinetic_solubility
[2] = target: T1, Hexokinase-4 (Homo sapiens, UniProt P35557); assay: Activation of recombinant human glucokinase assessed measuring rate of glucose 6-phosphate formation using G6PDH/NADP coupling
T1 sequence (P35557 whole entry): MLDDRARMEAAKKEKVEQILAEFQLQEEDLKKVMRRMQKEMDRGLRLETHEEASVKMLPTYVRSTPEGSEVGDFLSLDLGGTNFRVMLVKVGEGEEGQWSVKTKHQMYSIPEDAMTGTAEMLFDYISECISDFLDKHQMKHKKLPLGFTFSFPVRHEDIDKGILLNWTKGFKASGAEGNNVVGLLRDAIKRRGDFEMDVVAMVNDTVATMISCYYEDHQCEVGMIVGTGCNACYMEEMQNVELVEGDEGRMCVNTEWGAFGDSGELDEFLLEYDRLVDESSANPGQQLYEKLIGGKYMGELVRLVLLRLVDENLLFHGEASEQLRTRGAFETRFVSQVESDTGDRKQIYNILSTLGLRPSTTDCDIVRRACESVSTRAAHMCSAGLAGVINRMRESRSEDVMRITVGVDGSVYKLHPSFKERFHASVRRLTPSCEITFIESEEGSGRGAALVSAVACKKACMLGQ

[3] = Passive permeability of the compound in dog RRCK cells; type: ADME, cell-based, Canis lupus familiaris, MDCKII-LE; conditions: MDCK, read-out: permeability
Summary of the method: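 Passive permeability measured in the RRCK cell line; reported as 10^-6 cm/s.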

[4] = Intrinsic clearance of the compound in human liver microsomes; type: ADME, Microsome; conditions: read-out: CLH
Summary of the method: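 Human liver microsomal stability; intrinsic clearance expressed as ml/min/kg.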

[5] = Lipophilicity, log D of the compound by shake flask method; type: physicochemical; conditions: octanol/water
[6] = Cmax in Wistar-Han rat at 1 mg/kg, iv; type: ADME, organism-based; design: dose 1 mg/kg, route intravenous; conditions: in vivo
Summary of the method: (§1)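 Wistar-Han rats, n = 3 animals/group. Single intravenous dose of 1 mg/kg; plasma pharmacokinetic parameters determined.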

[7] = Half life in Wistar-Han rat at 5 mg/kg, po; type: ADME, organism-based; design: dose 5 mg/kg, route oral; conditions: in vivo
[8] = Drug excretion in Wistar-Han rat urine at 1 mg/kg, iv; type: ADME, organism-based; design: dose 1 mg/kg, route intravenous; conditions: read-out: Drug excretion
[9] = AUC in Wistar-Han rat at 1 mg/kg, iv; type: ADME, organism-based; design: dose 1 mg/kg, route intravenous; conditions: plasma
Summary of the method: (§2)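 Pharmacokinetics in Wistar-Han rats, n = 3 animals per group. Intravenous dosing was at 1 mg/kg, and oral dosing was at 5 mg/kg. Plasma AUC, Cmax, t1/2, clearance, Vdss and oral bioavailability were derived. Urine was collected after the i.v. dose to assess renal excretion.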

[10] = target: T2, Hexokinase-4 (Rattus norvegicus, UniProt P17712); assay: Activation of recombinant rat glucokinase assessed measuring rate of glucose 6-phosphate formation using G6PDH/NADP coupling
T2 sequence (P17712 whole entry): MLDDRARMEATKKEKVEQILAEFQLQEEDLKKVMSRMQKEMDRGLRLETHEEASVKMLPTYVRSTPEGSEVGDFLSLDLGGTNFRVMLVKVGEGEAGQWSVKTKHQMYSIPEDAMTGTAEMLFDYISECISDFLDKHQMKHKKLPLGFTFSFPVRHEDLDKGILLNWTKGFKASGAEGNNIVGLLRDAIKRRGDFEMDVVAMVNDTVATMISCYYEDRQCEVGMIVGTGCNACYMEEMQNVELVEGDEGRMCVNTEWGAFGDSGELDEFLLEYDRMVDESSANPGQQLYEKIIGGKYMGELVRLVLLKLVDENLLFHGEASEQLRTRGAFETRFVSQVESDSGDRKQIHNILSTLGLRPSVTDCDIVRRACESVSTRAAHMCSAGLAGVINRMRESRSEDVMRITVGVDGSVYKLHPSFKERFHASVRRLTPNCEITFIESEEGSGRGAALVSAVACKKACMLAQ
Summary of the method: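 Recombinant rat glucokinase; glucose 6-phosphate formation rate followed by G6PDH/NADP coupling. Matrix format: activator at 22 concentrations (0 to 100 µM range as printed) × 16 glucose concentrations (0 to 100 mM). Nonessential activator model fitted; EC50 = concentration giving half-maximal reduction in glucose Km.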

[11] = Half life in Wistar-Han rat at 1 mg/kg, iv; type: ADME, organism-based; design: dose 1 mg/kg, route intravenous; conditions: in vivo; summary of the method: as §1
[12] = Fraction unbound in rat plasma; type: ADME, cell-free
[13] = Fraction unbound in human plasma; type: ADME, cell-free
[14] = Volume of distribution at steady state in Wistar-Han rat at 1 mg/kg, iv; type: ADME, organism-based; design: dose 1 mg/kg, route intravenous; conditions: in vivo, read-out: Vdss; summary of the method: as §1
[15] = Oral bioavailability in Wistar-Han rat at 5 mg/kg; type: ADME, organism-based; conditions: in vivo
[16] = AUC in Wistar-Han rat at 5 mg/kg, po; type: ADME, organism-based; design: dose 5 mg/kg, route oral; conditions: plasma; summary of the method: as §2
[17] = system: Salmonella typhimurium; assay: Genotoxicity in Salmonella typhimurium by Ames test; type: toxicity, organism-based; conditions: salmonella enterica subsp. enterica serovar typhimurium
[18] = system: Rattus norvegicus; assay: Toxicity in Sprague-Dawley rat assessed as hypoglycemia at 10 to 250 mg/kg, po; type: organism-based; design: dose 10-250 mg/kg, route oral; conditions: in vivo
Summary of the method: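 Oral glucose tolerance test in overnight-fasted Sprague-Dawley rats. Single oral dose of 10–250 mg/kg (suspension in 30% sulfobutylether/water) given at t = −60 min, then 2 g/kg glucose orally at t = 0. Hypoglycemia defined as blood glucose <60 mg/dL. n = 7/group.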

[19] = Genotoxicity in micronucleus
[20] = Clearance in Wistar-Han rat at 1 mg/kg, iv; type: ADME, organism-based; design: dose 1 mg/kg, route intravenous; conditions: in vivo; summary of the method: as §1
[21] = system: Rattus norvegicus; assay: Antidiabetic activity in po dosed Sprague-Dawley rat assessed as reduction of plasma glucose AUC excursion by oral glucose tolerance test; type: functional, organism-based
Summary of the method: (§3)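 Sprague-Dawley rats fasted overnight, dosed orally at t = −60 min with 10, 25, 100 or 250 mg/kg as suspension in 30% sulfobutylether/water. Oral glucose challenge 2 g/kg at t = 0 min.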

[22] = target: Voltage-gated inwardly rectifying potassium channel KCNH2 (Homo sapiens, UniProt Q12809); assay: Inhibition of human ERG by patch clamp assay
Chain of Voltage-gated inwardly rectifying potassium channel KCNH2 (Q12809 whole entry): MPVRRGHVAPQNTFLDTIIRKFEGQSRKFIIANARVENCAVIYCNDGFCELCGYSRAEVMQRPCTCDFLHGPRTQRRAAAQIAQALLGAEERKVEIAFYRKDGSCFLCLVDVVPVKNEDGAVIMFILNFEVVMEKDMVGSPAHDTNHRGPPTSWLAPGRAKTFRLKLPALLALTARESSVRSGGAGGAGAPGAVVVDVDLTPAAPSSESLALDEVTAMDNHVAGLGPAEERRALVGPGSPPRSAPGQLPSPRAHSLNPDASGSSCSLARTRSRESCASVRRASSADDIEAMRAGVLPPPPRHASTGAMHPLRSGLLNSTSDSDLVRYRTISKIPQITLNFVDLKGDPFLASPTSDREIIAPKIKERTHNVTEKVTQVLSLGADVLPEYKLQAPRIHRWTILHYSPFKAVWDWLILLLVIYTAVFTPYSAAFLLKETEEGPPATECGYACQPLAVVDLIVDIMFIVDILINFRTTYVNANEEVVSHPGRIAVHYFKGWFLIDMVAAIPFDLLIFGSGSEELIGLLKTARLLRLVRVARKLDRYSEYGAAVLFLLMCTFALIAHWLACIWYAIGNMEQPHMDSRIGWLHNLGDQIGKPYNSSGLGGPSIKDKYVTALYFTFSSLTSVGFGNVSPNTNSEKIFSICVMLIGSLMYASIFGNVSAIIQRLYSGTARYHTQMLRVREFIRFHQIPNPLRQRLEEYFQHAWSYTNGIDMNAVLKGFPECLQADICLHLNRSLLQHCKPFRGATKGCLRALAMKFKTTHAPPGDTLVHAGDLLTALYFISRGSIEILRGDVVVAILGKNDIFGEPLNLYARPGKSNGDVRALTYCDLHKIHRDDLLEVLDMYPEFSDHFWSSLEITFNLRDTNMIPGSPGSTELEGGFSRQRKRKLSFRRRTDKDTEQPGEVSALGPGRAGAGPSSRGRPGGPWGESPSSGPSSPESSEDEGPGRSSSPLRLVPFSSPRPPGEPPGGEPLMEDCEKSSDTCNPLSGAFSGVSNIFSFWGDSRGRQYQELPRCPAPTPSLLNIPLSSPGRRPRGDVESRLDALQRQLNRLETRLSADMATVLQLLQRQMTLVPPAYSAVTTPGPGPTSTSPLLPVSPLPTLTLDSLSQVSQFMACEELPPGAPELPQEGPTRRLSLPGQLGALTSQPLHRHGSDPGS

[23] = Cmax in Wistar-Han rat at 5 mg/kg, po; type: ADME, organism-based; design: dose 5 mg/kg, route oral; conditions: in vivo
[24] = system: Rattus norvegicus; assay: Antidiabetic activity in Sprague-Dawley rat assessed as reduction of plasma glucose AUC excursion at 250 mg/kg, po by oral glucose tolerance test; type: functional; design: scale not given: the % may be the effect or the level left; summary of the method: as §3
[25] = system: INS1; assay: Increase of glucose-stimulated insulin secretion in rat INS-1 cells

## Cc1cnc(NC(=O)c2cc(Oc3cnc(C(=O)N(C)C)cn3)c3cc(C)nn3c2)cn1
[1]
  solubility kinetic: 123 µM (≈ 53.2 µg/mL)
[2]
  EC50: 620 nM
[3]
  Papp: 17 ×10⁻⁶ cm/s
[4]
  CLint scaled: 13.7 mL/min/kg
[5]
  logD: 1.87

## Cc1cnc(NC(=O)c2cc(Oc3ccc(S(C)(=O)=O)cc3)c3cn(C4CC4)nc3c2)cn1
[1]
  solubility kinetic: 0.5 µM (≈ 0.232 µg/mL)
[2]
  EC50: 2030 nM
[3]
  Papp: 15.5 ×10⁻⁶ cm/s
[4]
  CLint scaled: < 8 mL/min/kg

## Cc1cnc(NC(=O)c2cc(Oc3ccc(S(N)(=O)=O)cc3)c3cn(C)nc3c2)cn1
[2]
  EC50: 2320 nM

## CCS(=O)(=O)c1ccc(Oc2cc(C(=O)Nc3cnc(C)cn3)cc3nn(C)cc23)cc1
[1]
  solubility kinetic: 69 µM (≈ 31.2 µg/mL)
[2]
  EC50: 980 nM
[3]
  Papp: 10.6 ×10⁻⁶ cm/s
[4]
  CLint scaled: < 8 mL/min/kg

## Cc1cnc(NC(=O)c2cc(Oc3ccc(S(=O)(=O)N(C)C)cc3)c3cn(C)nc3c2)cn1
[1]
  solubility kinetic: 134 µM (≈ 62.5 µg/mL)
[2]
  EC50: 440 nM
[3]
  Papp: 13.6 ×10⁻⁶ cm/s
[4]
  CLint scaled: < 8 mL/min/kg

## CCn1cc2c(Oc3cnc(C(=O)N4CCC4)c(F)c3)cc(C(=O)Nc3cnc(C)cn3)cc2n1
[6]
  Cmax: 1820 ng/mL
[7]
  half-life: 2.6 h
[8]
  dose excreted: < 1%
[9]
  AUC: 1580 ng·h/mL
[10]
  EC50: 350 nM
[11]
  half-life: 1 h
[12]
  fraction unbound: 0.18
[13]
  fraction unbound: 0.2
[1]
  solubility kinetic: 84.8 µM (≈ 40.3 µg/mL)
[14]
  Vd: 0.61 L/kg
[15]
  bioavailability: 69%
[16]
  AUC: 5440 ng·h/mL
[17]
  Activity: Non-toxic
[18]
  Activity: Non-toxic
[2]
  EC50: 120 nM
[19]
  Activity: Non-toxic
[20]
  clearance: 10.5 mL/min/kg
[21]
  Activity: Dose-dependent effect
[3]
  Papp: 16.3 ×10⁻⁶ cm/s
[22]
  IC50: > 300000 nM
[4]
  CLint scaled: < 8 mL/min/kg
[23]
  Cmax: 1490 ng/mL
[24]
  Activity: 22%
[25]
  EC50: 170 nM
[5]
  logD: 2.01

## Cc1cnc(NC(=O)c2cc(Oc3ccc(C(=O)N(C)C)cc3)c3cn(C)nc3c2)cn1
[1]
  solubility kinetic: 351 µM (≈ 151 µg/mL)
[3]
  Papp: 14.6 ×10⁻⁶ cm/s
[4]
  CLint scaled: 12.3 mL/min/kg

## Cc1cnc(NC(=O)c2cc(Oc3cnc(C(=O)N(C)C)nc3)c3cn(C)nc3c2)cn1
[1]
  solubility kinetic: 446 µM (≈ 193 µg/mL)
[2]
  EC50: 910 nM
[3]
  Papp: 11.5 ×10⁻⁶ cm/s
[4]
  CLint scaled: < 8 mL/min/kg

## Cc1cnc(NC(=O)c2cc(Oc3cnc(C(=O)N(C)C)cn3)c3cc(C)oc3c2)cn1
[4]
  CLint scaled: < 8 mL/min/kg
[5]
  logD: 2.16

## Cc1cnc(NC(=O)c2cc(Oc3cnc(C(=O)N(C)C)c(F)c3)c3cn(C)nc3c2)cn1
[1]
  solubility kinetic: 328 µM (≈ 147 µg/mL)
[2]
  EC50: 400 nM
[3]
  Papp: 20.2 ×10⁻⁶ cm/s
[4]
  CLint scaled: < 8 mL/min/kg

## Cc1cnc(NC(=O)c2cc(Oc3cnc(C(=O)N4CCC4)c(F)c3)c3cn(C)nc3c2)cn1
[1]
  solubility kinetic: 70 µM (≈ 32.3 µg/mL)
[2]
  EC50: 340 nM
[3]
  Papp: 11.9 ×10⁻⁶ cm/s
[4]
  CLint scaled: < 8 mL/min/kg

## Cc1cnc(NC(=O)c2cc(Oc3cnc(C(=O)N(C)C)cn3)c3cn(C)nc3c2)cn1
[1]
  solubility kinetic: 192 µM (≈ 83 µg/mL)
[2]
  EC50: 990 nM
[3]
  Papp: 20.8 ×10⁻⁶ cm/s
[4]
  CLint scaled: < 8.5 mL/min/kg
[5]
  logD: 0.83

## CCCn1cc2c(Oc3ccc(S(C)(=O)=O)cc3)cc(C(=O)Nc3cnc(C)cn3)cc2n1
[1]
  solubility kinetic: 2.3 µM (≈ 1.07 µg/mL)
[2]
  EC50: 310 nM
[3]
  Papp: 14.2 ×10⁻⁶ cm/s
[4]
  CLint scaled: < 8 mL/min/kg

## CCn1cc2c(Oc3ccc(S(C)(=O)=O)cc3)cc(C(=O)Nc3cnc(C)cn3)cc2n1
[1]
  solubility kinetic: 2.1 µM (≈ 0.948 µg/mL)
[2]
  EC50: 770 nM
[3]
  Papp: 13.4 ×10⁻⁶ cm/s
[4]
  CLint scaled: < 8 mL/min/kg

## Cc1cnc(NC(=O)c2cc(Oc3ccc(S(C)(=O)=O)cc3)c3cn(C)nc3c2)cn1
[1]
  solubility kinetic: 454 µM (≈ 199 µg/mL)
[2]
  EC50: 1930 nM
[3]
  Papp: 20.4 ×10⁻⁶ cm/s
[4]
  CLint scaled: < 8 mL/min/kg

## CNS(=O)(=O)c1ccc(Oc2cc(C(=O)Nc3cnc(C)cn3)cc3nn(C)cc23)cc1
[1]
  solubility kinetic: 27 µM (≈ 12.2 µg/mL)
[4]
  CLint scaled: < 8.6 mL/min/kg

## CCn1cc2c(Oc3cnc(C(=O)N(C)C)c(F)c3)cc(C(=O)Nc3cnc(C)cn3)cc2n1
[1]
  solubility kinetic: 367 µM (≈ 170 µg/mL)
[2]
  EC50: 230 nM
[3]
  Papp: 13.8 ×10⁻⁶ cm/s
[4]
  CLint scaled: 10.4 mL/min/kg
[5]
  logD: 1.8

## Cc1cnc(NC(=O)c2cc(Oc3ccc(S(C)(=O)=O)cc3)c3cn(CCO)nc3c2)cn1
[1]
  solubility kinetic: 24.4 µM (≈ 11.4 µg/mL)
[2]
  EC50: 1540 nM
[3]
  Papp: 6.3 ×10⁻⁶ cm/s
[4]
  CLint scaled: < 8.9 mL/min/kg

## Cc1cnc(NC(=O)c2cc(Oc3ccc(S(=O)(=O)C4CC4)cc3)c3cn(C)nc3c2)cn1
[1]
  solubility kinetic: 73 µM (≈ 33.8 µg/mL)
[2]
  EC50: 510 nM
[3]
  Papp: 17.8 ×10⁻⁶ cm/s
[4]
  CLint scaled: < 8 mL/min/kg
